Data published in ChEMBL document CHEMBL1128218, “New alpha-thiol dipeptide dual inhibitors of angiotensin-I converting enzyme and neutral endopeptidase EC 3.4.24.11” (J Med Chem, 1995).
pIC50: −log10 of the molar value.

Legend:
Neprilysin = molecular target: T1, Neprilysin (Rattus norvegicus, UniProt P07861); test: Evaluation of in vitro inhibitory activity against Neutral endopeptidase
T1 sequence (P07861 whole entry): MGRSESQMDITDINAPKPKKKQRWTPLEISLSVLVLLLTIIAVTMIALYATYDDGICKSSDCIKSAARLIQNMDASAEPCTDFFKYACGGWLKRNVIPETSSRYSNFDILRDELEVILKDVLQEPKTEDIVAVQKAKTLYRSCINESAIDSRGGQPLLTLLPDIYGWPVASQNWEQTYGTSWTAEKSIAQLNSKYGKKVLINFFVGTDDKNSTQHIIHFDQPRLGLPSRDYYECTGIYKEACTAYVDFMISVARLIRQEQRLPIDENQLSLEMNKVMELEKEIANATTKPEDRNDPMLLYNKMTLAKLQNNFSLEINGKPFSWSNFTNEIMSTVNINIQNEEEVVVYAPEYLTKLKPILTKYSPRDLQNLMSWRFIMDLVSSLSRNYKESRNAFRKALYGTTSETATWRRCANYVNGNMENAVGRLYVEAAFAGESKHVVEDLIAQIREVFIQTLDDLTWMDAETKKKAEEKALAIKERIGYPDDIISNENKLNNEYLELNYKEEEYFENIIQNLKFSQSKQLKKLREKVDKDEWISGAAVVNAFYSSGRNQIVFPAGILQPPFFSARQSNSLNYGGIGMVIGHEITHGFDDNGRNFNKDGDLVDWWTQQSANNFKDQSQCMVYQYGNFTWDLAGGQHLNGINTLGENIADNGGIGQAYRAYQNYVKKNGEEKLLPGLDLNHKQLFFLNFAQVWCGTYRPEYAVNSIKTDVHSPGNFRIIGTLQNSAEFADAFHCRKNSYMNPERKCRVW
In short: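 Rat kidney cortex membrane homogenate (4.2 μg protein) preincubated 10 min at 25 °C with increasing inhibitor concentrations. Then 500 μM GAAP (final) in 50 mM Tris pH 7.4 with leucine aminopeptidase M, 25 min at 25 °C. Done in duplicate; IC50 from curves of seven points near the IC50.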

[1] = molecular target: T2, Angiotensin-converting enzyme (Oryctolagus cuniculus, UniProt P12822); test: Evaluation of in vitro inhibitory activity against Angiotensin I converting enzyme
T2 sequence (P12822 whole entry): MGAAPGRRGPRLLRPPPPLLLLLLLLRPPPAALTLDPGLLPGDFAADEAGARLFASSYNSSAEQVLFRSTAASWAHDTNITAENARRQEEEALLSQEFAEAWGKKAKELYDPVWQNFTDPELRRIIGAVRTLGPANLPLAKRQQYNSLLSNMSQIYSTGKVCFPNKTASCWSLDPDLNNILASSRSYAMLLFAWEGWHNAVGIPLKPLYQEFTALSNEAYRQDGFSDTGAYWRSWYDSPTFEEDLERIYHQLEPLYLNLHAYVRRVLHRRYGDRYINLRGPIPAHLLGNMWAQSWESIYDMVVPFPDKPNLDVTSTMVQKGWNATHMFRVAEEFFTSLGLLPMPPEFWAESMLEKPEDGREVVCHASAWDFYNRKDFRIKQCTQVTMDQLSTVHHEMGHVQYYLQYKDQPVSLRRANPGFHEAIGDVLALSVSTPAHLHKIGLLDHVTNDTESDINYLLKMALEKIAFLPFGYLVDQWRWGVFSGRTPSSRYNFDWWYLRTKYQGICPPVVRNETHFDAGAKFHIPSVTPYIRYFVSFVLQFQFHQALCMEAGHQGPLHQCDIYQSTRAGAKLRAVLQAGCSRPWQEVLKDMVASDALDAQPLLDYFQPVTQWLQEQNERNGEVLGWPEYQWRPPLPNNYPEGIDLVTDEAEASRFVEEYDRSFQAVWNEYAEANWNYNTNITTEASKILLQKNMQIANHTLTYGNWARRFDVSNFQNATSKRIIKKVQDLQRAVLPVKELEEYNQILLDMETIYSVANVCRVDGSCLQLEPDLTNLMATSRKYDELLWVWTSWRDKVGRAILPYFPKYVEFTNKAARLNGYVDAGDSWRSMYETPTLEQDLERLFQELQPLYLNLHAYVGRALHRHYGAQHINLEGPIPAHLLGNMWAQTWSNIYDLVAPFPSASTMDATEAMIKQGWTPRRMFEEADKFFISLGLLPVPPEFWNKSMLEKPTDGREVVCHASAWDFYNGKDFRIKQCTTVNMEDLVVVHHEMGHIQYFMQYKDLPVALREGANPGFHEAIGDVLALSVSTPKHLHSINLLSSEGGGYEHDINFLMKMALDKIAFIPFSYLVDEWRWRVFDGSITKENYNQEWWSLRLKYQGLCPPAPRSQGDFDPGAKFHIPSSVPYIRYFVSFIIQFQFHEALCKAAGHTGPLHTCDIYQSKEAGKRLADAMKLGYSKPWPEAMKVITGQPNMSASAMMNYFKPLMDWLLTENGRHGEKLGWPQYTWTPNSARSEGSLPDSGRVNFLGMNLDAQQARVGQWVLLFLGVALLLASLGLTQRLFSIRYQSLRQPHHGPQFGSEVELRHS
In short: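 Rabbit lung ACE in 300 mM NaCl, 100 mM KH2PO4 (pH 8.3). Enzyme and drug mixed, then hippurylhistidylleucine (2 mg/mL stock) added and incubated 75 min at room temperature. Stopped with 1 N NaOH, o-phthalaldehyde added for 10 min at 25 °C, acidified with HCl, OD read at 360 nm.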

[2] = molecular target: T3, Angiotensin-converting enzyme (Rattus norvegicus) (UniProt P47820); test: Evaluation of plasma inhibition of Angiotensin I converting enzyme activity in conscious rat 6 hours after peroral administration at a dose of 12.3 mg/kg; type: functional, organism-based; design: dose 12.3 mg/kg
T3 sequence (whole entry): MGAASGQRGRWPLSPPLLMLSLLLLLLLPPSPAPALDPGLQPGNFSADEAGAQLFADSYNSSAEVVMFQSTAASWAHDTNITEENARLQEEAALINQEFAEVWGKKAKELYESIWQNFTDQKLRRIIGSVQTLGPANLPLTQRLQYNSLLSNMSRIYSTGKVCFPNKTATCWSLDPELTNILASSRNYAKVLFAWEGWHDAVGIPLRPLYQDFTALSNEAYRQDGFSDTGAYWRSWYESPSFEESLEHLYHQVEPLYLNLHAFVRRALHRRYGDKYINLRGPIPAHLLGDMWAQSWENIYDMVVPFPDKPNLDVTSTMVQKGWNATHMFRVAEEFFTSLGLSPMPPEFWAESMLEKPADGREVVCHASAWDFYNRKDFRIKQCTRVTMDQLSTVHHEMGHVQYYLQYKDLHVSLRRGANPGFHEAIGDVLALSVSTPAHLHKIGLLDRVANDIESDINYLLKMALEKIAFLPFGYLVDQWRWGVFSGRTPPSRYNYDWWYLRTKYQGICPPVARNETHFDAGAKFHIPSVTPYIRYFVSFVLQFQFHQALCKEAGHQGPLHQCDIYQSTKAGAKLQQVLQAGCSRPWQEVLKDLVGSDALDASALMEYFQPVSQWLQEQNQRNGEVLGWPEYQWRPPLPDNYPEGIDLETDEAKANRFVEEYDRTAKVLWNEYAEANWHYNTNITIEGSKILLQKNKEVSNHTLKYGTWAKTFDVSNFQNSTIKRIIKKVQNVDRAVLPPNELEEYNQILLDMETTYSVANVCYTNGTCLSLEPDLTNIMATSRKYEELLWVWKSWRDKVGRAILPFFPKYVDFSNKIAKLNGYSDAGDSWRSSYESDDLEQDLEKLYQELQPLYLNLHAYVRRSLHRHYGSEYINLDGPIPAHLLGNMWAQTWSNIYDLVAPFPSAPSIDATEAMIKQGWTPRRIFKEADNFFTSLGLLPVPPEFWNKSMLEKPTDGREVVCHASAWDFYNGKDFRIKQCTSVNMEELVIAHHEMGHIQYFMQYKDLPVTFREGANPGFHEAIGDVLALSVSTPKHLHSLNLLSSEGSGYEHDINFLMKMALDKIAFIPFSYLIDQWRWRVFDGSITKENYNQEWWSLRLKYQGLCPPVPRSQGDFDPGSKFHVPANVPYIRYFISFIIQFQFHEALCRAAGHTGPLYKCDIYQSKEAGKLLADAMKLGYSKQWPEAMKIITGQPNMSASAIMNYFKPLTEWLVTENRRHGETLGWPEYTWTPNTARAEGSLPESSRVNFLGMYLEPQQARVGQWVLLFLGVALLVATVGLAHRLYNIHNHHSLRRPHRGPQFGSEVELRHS
In short: (§1)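 Male conscious normotensive Sprague-Dawley rats (275-390 g) fitted the day before with femoral arterial and venous catheters under methohexital anesthesia. Three angiotensin-I challenges (300 ng/kg iv) given as baseline. Compound given iv, ia or po (12.3 mg/kg po dose in 3% cornstarch at 1 mg/mL), then AI challenges repeated at set times. Pressor response compared with the mean baseline response and expressed as % inhibition.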

[3] = molecular target: T3, Angiotensin-converting enzyme (Rattus norvegicus); test: Evaluation of plasma inhibition of Angiotensin I converting enzyme activity in conscious rat 2 hours after peroral administration at a dose of 12.3 mg/kg; type: functional, organism-based; design: dose 12.3 mg/kg; in short: as §1
[4] = molecular target: T3, Angiotensin-converting enzyme (Rattus norvegicus); test: Evaluation of plasma inhibition of Angiotensin I converting enzyme activity in conscious rat 1 hour after peroral administration at a dose of 12.3 mg/kg; type: functional, organism-based; design: dose 12.3 mg/kg; in short: as §1
[5] = molecular target: T3, Angiotensin-converting enzyme (Rattus norvegicus); test: Evaluation of plasma inhibition of Angiotensin I converting enzyme activity in conscious rat 4 hours after peroral administration at a dose of 12.3 mg/kg; type: functional, organism-based; design: dose 12.3 mg/kg; in short: as §1
[6] = molecular target: T3, Angiotensin-converting enzyme (Rattus norvegicus); test: Evaluation of plasma inhibition of Angiotensin I converting enzyme activity in conscious rat 6 hours after ia administration at a dose of 10 mg/kg; type: functional, organism-based; design: dose 10 mg/kg; in short: as §1
[7] = molecular target: T3, Angiotensin-converting enzyme (Rattus norvegicus); test: Evaluation of plasma inhibition of Angiotensin I converting enzyme activity in conscious rat 1 hour after ia administration at a dose of 10 mg/kg; type: functional, organism-based; design: dose 10 mg/kg; in short: as §1
[8] = molecular target: T3, Angiotensin-converting enzyme (Rattus norvegicus); test: Evaluation of plasma inhibition of Angiotensin I converting enzyme activity in conscious rat 4 hours after ia administration at a dose of 10 mg/kg; type: functional, organism-based; design: dose 10 mg/kg; in short: as §1
[9] = molecular target: T3, Angiotensin-converting enzyme (Rattus norvegicus); test: Evaluation of plasma inhibition of Angiotensin I converting enzyme activity in conscious rat 2 hours after ia administration at a dose of 10 mg/kg; type: functional, organism-based; design: dose 10 mg/kg; in short: as §1
[10] = molecular target: T3, Angiotensin-converting enzyme (Rattus norvegicus); conditions: Plasma; 10 mg/kg
[11] = molecular target: T3, Angiotensin-converting enzyme (Rattus norvegicus); test: Evaluation of plasma inhibition of Angiotensin I converting enzyme activity in conscious rat 6 hour after oral administration at a dose of 10 mg/kg; type: functional, organism-based; design: dose 10 mg/kg; in short: as §1
[12] = molecular target: T3, Angiotensin-converting enzyme (Rattus norvegicus); test: Evaluation of plasma inhibition of Angiotensin I converting enzyme activity in conscious rat 1 hour after oral administration at a dose of 10 mg/kg; type: functional, organism-based; design: dose 10 mg/kg
[13] = molecular target: T3, Angiotensin-converting enzyme (Rattus norvegicus); test: Evaluation of plasma inhibition of Angiotensin I converting enzyme activity in conscious rat 2 hour after oral administration at a dose of 10 mg/kg; type: functional, organism-based; design: dose 10 mg/kg
[14] = molecular target: T3, Angiotensin-converting enzyme (Rattus norvegicus); test: Evaluation of plasma inhibition of Angiotensin I converting enzyme activity in conscious rat 2 hours after intravenous administration at a dose of 10 mg/kg; type: functional, organism-based; design: dose 10 mg/kg; in short: as §1
[15] = molecular target: T3, Angiotensin-converting enzyme (Rattus norvegicus); test: Evaluation of plasma inhibition of Angiotensin I converting enzyme activity in conscious rat 1 hour after intravenous administration at a dose of 10 mg/kg; type: functional, organism-based; design: dose 10 mg/kg; in short: as §1

## CC(C)[C@H](S)C(=O)NC1(C(=O)N[C@@H](Cc2ccc(-c3ccccc3)cc2)C(=O)O)CCCC1
Neprilysin
  pIC50: 7.80
[1]
  pIC50: 6.86

## CCOC(=O)[C@H](Cc1c[nH]c2ccccc12)NC(=O)C1(NC(=O)[C@@H](SC(C)=O)C(C)C)CCCC1
[2]
  inhibition: 64%
[3]
  inhibition: 72%
[4]
  inhibition: 83%
[5]
  inhibition: 71%

## CC(C)CC(NP(=O)(O)OC1O[C@@H](C)[C@H](O)[C@@H](O)[C@H]1O)C(=O)N[C@@H](Cc1c[nH]c2ccccc12)C(=O)O (single isomer, unassigned) [PHOSPHORAMIDON]
Neprilysin
  pIC50: 7.59

## O=C(O)CN1C(=O)[C@@H](N[C@@H](CCc2ccccc2)C(=O)O)CCc2ccccc21
[6]
  inhibition: 7%
[7]
  inhibition: 100%
[8]
  inhibition: 27%
[9]
  inhibition: 74%

## COc1ccc(C[C@H](NC(=O)C2(NC(=O)[C@@H](S)C(C)C)CCCC2)C(=O)O)cc1
Neprilysin
  pIC50: 8.66
[1]
  pIC50: 7.72

## CC(C)[C@H](S)C(=O)NC1(C(=O)N[C@@H](Cc2cccnc2)C(=O)O)CCCC1
Neprilysin
  pIC50: 8.51
[1]
  pIC50: 7.43

## C[C@H](CS)C(=O)N1CCC[C@H]1C(=O)O
[6]
  inhibition: 3%
[7]
  inhibition: 96%
[10]
  inhibition: 36%
[11]
  inhibition: 13%
[12]
  inhibition: 100%
[8]
  inhibition: 26%
[9]
  inhibition: 60%
[13]
  inhibition: 78%

## CC(C)[C@H](S)C(=O)NC1(C(=O)N[C@@H](Cc2ccc(O)cc2)C(=O)O)CCCCC1
[14]
  inhibition: 10%
Neprilysin
  pIC50: 8.06
[15]
  inhibition: 22%
[1]
  pIC50: 7.48

## CC(C)[C@H](S)C(=O)NC1(C(=O)N[C@@H](Cc2ccc(O)cc2)C(=O)O)CC2CCC1C2 (stereo not given in full)
Neprilysin
  pIC50: 7.82
[1]
  pIC50: 7.19

## CC(C)[C@H](S)C(=O)N[C@@H](Cc1ccc(-c2ccccc2)cc1)C(=O)N[C@@H](Cc1ccc(O)cc1)C(=O)O
[1]
  pIC50: 7.21

## O=C(O)[C@H](Cc1ccc(O)cc1)NC(=O)C1(NC(=O)C2(S)CCCC2)CCCC1
Neprilysin
  pIC50: 8.28
[15]
  inhibition: 3%
[1]
  pIC50: 7.77

## CC(C)[C@H](S)C(=O)NC1(C(=O)N[C@@H](Cc2c[nH]c3ccc(O)cc23)C(=O)O)CCCC1
Neprilysin
  pIC50: 8.70
[1]
  pIC50: 7.89
